The text below walks through data of ChEMBL document CHEMBL3808369, “Identification of Cyproheptadine as an Inhibitor of SET Domain Containing Lysine Methyltransferase 7/9 (Set7/9) That Regulates Estrogen-Dependent Transcription” (J Med Chem, 2016).

Active and inactive are the calls of the source. The rule behind the calls is not given here.

Series [1] concerns the target T1, Histone-lysine N-methyltransferase SETD7 (Homo sapiens, UniProt Q8WTS6).
T1 sequence (Q8WTS6 whole entry): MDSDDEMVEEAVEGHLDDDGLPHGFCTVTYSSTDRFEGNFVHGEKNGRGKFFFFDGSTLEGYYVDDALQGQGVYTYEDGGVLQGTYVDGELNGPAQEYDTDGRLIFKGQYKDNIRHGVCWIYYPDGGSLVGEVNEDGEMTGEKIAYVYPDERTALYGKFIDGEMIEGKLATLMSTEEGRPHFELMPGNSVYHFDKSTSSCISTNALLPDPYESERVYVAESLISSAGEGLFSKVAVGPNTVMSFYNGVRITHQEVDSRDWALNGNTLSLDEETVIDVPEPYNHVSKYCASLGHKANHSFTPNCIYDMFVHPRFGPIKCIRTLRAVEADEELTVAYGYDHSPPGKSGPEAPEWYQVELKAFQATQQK
The series is described as follows: Inhibition of recombinant Set7/9 (unknown origin) expressed in Escherichia coli BL21 (DE3) using biotinylated histone H3-derived peptide/SAM as substrate by alphaLISA. (Alpha assays give light when donor and acceptor beads are brought close together.)

For another series, the system named is Mus musculus. As to the kind of experiment: Effect on body weight in Balb/c-nu/nu mouse xenografted with Fucci introduced human MCF7 cells at 20 mg/kg, ip qd administered as single dose. It counts as ADME, organism-based. As to conditions: in vivo. An outline of the steps:
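Female Balb/C-nu/nu mice, 7 weeks old, carried mammary Fucci-MCF7 xenografts (about 2 × 10^7 cells) grown to about 100 mm3. A single ip dose of 20 mg/kg in saline with 10% ethanol was given on day 1; a vehicle group ran alongside. Caliper tumor volume (a2b)/2 and body weight were recorded every 3 or 4 days to day 15. Tumor volume relative to day 1; six mice, mean ± SE.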
Background: In xenograft studies the graft and the host belong to different species.

Series [2] deals with T2, Histone-lysine N-methyltransferase SETD7 (Homo sapiens) (UniProt Q8WTS6).
T2 sequence (whole entry): T1 sequence (Q8WTS6 whole entry)
The series is described as follows: Inhibition of Set7/9 in human MCF7 cells assessed as reduction of ERalpha expression at 43 uM by immunoblotting analysis. It is filed as cell-based. The settings on record: TDE = time-dependent effect. The method in brief: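 MCF7 cells (1 × 10^5 per well) treated either with a concentration series for 48 h or with 43 μM over a time course. RIPA-sonicated lysates were immunoblotted for ERα with enhanced chemiluminescence readout.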
(In general: In western blotting, separated proteins are transferred to a membrane and probed.)

Series [3] has as its target T2, Histone-lysine N-methyltransferase SETD7 (Homo sapiens). The series is described as follows: Inhibition of Set7/9 in human MCF7 cells assessed as half life of ERalpha at 43 uM by immunoblotting analysis in presence of cycloheximide (reference value: 15.6 +/- 1.2 hrs). It counts as cell-based. The method in brief: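 MCF7 cells treated with or without 43 μM drug in the presence of 1 μg/mL cycloheximide for various times. ERα immunoblotted from RIPA lysates and band intensity quantified to derive half-life. Three independent assays.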

In series [4] the target is T1, Histone-lysine N-methyltransferase SETD7. As to the kind of experiment: Inhibition of recombinant Set7/9 (unknown origin) expressed in Escherichia coli BL21 (DE3) using Ac-KRSK-MCA peptide/SAM as substrate preincubated for 1 hr followed by substrate addition measured after 15 mins by Dixon plot analysis. An outline of the steps:
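Fluorogenic HMT kinetics used recombinant His-Set7/9 expressed in E. coli BL21(DE3) (IPTG 0.1 mM, 18 °C, 24 h) and purified on Ni2+ affinity. The methyl acceptor was Ac-KRSK-MCA and the cofactor was SAM. Ki was obtained from a Dixon plot of initial velocity versus inhibitor. Four independent assays, SD.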

For series [5], the target named is T3, Histone-lysine N-methyltransferase EHMT2 (Homo sapiens) (UniProt Q96KQ7).
T3 sequence (whole entry): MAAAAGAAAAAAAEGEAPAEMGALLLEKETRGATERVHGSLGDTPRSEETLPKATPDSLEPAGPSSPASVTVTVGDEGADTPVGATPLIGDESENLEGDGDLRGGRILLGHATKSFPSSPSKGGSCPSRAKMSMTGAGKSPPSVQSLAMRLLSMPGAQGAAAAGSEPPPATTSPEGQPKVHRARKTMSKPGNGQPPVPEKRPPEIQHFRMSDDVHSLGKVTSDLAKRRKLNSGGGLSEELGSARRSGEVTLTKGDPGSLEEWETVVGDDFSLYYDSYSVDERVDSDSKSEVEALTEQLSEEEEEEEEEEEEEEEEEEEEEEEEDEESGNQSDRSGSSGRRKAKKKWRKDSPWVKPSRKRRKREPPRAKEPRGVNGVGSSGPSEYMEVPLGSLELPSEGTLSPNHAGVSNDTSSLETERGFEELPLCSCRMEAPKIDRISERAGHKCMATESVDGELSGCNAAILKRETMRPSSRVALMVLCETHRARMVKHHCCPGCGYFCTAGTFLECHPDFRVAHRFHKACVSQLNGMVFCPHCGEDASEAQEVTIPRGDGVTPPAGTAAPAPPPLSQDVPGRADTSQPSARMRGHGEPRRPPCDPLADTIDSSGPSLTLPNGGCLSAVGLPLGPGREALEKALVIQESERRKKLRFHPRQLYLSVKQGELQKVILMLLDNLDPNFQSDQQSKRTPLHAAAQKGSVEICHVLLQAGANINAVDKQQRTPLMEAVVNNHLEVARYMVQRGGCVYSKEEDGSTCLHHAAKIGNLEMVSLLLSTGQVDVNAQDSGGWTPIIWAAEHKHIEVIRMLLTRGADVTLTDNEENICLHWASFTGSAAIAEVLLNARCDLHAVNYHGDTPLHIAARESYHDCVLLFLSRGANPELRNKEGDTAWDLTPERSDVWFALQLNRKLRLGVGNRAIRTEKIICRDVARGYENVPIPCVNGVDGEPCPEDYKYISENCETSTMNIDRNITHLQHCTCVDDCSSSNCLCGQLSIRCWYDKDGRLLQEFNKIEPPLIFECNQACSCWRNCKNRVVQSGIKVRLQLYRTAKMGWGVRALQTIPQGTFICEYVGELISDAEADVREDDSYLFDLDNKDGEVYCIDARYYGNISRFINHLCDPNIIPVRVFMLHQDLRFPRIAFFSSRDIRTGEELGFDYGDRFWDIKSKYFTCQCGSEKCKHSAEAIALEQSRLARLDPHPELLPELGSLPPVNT
As to the kind of experiment: Inhibition of G9a (unknown origin) by ELISA.

Series [6] concerns the target T4, N-lysine methyltransferase KMT5A (Homo sapiens) (UniProt Q9NQR1).
T4 sequence (whole entry): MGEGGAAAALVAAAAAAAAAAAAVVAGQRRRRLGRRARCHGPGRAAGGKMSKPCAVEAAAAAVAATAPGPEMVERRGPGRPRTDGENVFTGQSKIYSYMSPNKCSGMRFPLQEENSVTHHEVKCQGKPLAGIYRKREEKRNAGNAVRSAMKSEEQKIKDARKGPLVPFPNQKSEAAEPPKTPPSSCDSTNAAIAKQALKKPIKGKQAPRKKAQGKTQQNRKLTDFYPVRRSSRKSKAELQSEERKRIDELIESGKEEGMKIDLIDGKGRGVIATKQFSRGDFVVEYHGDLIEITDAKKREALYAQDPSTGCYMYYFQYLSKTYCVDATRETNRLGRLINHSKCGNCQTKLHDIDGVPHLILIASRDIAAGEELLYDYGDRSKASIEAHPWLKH
The series is described as follows: Inhibition of Set8 (unknown origin) by AlphaELISA.

The target of series [7] is Histone-lysine N-methyltransferase, H3 lysine-79 specific (Homo sapiens) (UniProt Q8TEK3). The series is described as follows: Inhibition of Dot1L (unknown origin) by AlphaELISA.
Sequence of Histone-lysine N-methyltransferase, H3 lysine-79 specific (Homo sapiens) (Q8TEK3 whole entry, looked up): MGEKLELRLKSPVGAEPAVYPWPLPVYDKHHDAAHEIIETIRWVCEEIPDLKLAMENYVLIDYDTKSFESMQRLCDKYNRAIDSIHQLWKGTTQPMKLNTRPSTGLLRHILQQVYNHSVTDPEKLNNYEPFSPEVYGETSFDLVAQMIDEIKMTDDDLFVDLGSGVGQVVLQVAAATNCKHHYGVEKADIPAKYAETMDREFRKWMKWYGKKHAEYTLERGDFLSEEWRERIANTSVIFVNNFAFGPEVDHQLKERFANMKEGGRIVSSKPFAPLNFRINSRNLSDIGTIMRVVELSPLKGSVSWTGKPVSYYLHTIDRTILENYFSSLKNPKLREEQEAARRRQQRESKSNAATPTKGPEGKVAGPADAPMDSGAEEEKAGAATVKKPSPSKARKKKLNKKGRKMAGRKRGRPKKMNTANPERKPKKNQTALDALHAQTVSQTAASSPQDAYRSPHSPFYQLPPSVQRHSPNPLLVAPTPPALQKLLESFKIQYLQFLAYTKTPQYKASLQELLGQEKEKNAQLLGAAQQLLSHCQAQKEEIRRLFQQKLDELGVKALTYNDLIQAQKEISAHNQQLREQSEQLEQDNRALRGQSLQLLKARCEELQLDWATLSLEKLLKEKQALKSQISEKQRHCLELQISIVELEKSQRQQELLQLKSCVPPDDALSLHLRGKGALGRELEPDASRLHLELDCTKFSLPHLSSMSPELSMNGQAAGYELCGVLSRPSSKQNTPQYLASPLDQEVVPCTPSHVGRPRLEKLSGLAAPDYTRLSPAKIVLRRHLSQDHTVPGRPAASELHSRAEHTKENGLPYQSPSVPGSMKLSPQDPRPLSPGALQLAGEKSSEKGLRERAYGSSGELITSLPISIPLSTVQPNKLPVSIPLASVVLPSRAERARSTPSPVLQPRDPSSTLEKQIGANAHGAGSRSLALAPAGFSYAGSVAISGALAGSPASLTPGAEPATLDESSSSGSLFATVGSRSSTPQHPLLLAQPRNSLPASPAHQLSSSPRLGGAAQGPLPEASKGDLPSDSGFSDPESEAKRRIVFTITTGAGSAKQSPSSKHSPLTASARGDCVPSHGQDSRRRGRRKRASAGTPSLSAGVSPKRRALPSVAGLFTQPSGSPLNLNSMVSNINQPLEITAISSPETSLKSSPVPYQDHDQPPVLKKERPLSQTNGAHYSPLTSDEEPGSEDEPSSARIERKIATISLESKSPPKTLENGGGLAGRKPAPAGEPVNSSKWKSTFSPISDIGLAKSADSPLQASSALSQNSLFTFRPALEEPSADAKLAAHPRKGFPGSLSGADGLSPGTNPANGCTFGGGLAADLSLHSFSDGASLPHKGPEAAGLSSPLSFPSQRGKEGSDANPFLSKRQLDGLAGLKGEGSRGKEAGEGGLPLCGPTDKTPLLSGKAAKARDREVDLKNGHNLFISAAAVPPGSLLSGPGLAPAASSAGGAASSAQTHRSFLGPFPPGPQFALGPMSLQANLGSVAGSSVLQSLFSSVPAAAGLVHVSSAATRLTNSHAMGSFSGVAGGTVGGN

With `CN1CCC(=C2c3ccccc3C=Cc3ccccc32)CC1` [CYPROHEPTADINE], the IC50 (usually the midpoint of a concentration-inhibition curve) in series [1] is 1 µM. For the same compound, the Activity result in the series on Mus musculus is on record as “Non-toxic”. The inhibition result in series [2] is “tde”. In addition, in series [3], the T1/2 is 10.3 h. Also, the inhibition constant Ki (commonly a measure of affinity in units of concentration, obtained from inhibition or displacement) in series [4] amounted to 15 µM. Besides, the inhibition result in series [5], in series [6] and in series [7] was “Active” throughout.
